Measurements gathered from unrelated publications.
Target: Tyrosine-protein kinase Fgr (FGR, Homo sapiens, UniProt P09769)

CCS(=O)(=O)c1cc2cc(C[C@](O)(CC(C)(C)c3ccc(F)cc3C(N)=O)C(F)(F)F)[nH]c2cn1
remaining binding (cell-free assay; competition with immobilised ligand; 1 µM): 100%

Cc1cnn2ncc(-c3ccnc(N(C)C)n3)c2c1
remaining binding (binding; 1 µM): 100%

CCC(=N\O)/C(C)=C/c1ccc(F)cc1
remaining binding (cell-free assay; competition with immobilised ligand; 1 µM): 67%

CCN1CCN(Cc2ccc(C(=O)Nc3ccc(C)c(Oc4ccc5c(c4)CC(=O)N5)c3)cc2C(F)(F)F)CC1
remaining binding (binding; competition with immobilised ligand; 1 µM): 68%

COc1cnc(Nc2cccc(S(N)(=O)=O)c2)nc1N1CCN(c2ccccc2)C(=O)C1
remaining binding (binding; competition with immobilised ligand; 1 µM): 100%

C[C@@H]1CN(c2cc(-c3nn(C)c4ccc(OC5(C)CC5)cc34)ncn2)C[C@H](C)O1
remaining binding (cell-free assay; competition with immobilised ligand; 1 µM): 90%

CN(C)c1nccc(-c2cnc3ncccn23)n1
remaining binding (binding; 1 µM): 100%

FC(F)(F)Oc1cccc(-c2cnc3ccc(-c4ccncc4)nn23)c1
remaining binding (cell-free assay; competition with immobilised ligand; 5 µM): 69%

Cc1cnc(Nc2ccc(C(=O)N3CCC(N4CCCC4)CC3)cc2)nc1-c1cc2ccccc2s1
remaining binding (cell-free assay; competition with immobilised ligand; 1 µM): 53%

CN(C)c1nccc(-c2cnn3ncccc23)n1
remaining binding (binding; 1 µM): 100%

COCCOc1nc(-c2ccc(Cl)nc2)nc2c1CN(C(=O)c1ncn3ccccc13)CC2
remaining binding (cell-free assay; competition with immobilised ligand; 0.1 µM): 100%

c1cncc(-c2cccc(Nc3nccc(NC4CCCCC4)n3)c2)c1
remaining binding (binding; competition with immobilised ligand; 10 µM): 14%

O=C(Nc1c[nH]nc1C(=O)NC1CCNCC1)c1cc(F)cc(F)c1
remaining binding (binding; competition with immobilised ligand; 1 µM): 100%

O=C(c1ccc(Nc2nccc(-c3cc4ccccc4s3)n2)cc1)N1CCC(N2CCCC2)CC1
remaining binding (cell-free assay; competition with immobilised ligand; 1 µM): 93%

CN(CCCC(F)(F)F)c1nccc(-c2cnn3ncccc23)n1
remaining binding (binding; 1 µM): 85%

CN([C@@H]1CCc2c(CC(=O)O)c3ccccc3n2C1)S(=O)(=O)c1ccc(F)cc1
remaining binding (cell-free assay; competition with immobilised ligand; 1 µM): 93%

CC1CCCN1c1nccc(-c2cnn3ncccc23)n1 (stereo not drawn)
remaining binding (binding; 1 µM): 98%

CN(C)CC#Cc1ccc(OCCCc2sc(N3CCc4cccc(C(=O)Nc5nc6ccccc6s5)c4C3)nc2C(=O)O)c(F)c1
remaining binding (cell-free assay; competition with immobilised ligand; 1 µM): 100%

Nc1ncc2c(n1)-c1c([nH]c3ccc(C#CC4CC4)cc13)CCCC2
remaining binding (binding; competition with immobilised ligand; 1 µM): 100%

O=C(NCCCN1CCOCC1)c1ccc(Nc2nccc(-c3cc4ccccc4s3)n2)cc1
remaining binding (cell-free assay; competition with immobilised ligand; 1 µM): 79%

C[C@H]1CCN(c2nccc(-c3cnn4ncccc34)n2)C1
remaining binding (binding; 1 µM): 100%
